Assays:
[1] = system: C2C12; test: Induction of glucose uptake in mouse C2C12 cells assessed as [3H]2-deoxyglucose uptake preincubated for 16 hrs followed by followed by [3H]2-deoxyglucose addition and measured after 10 mins by liquid scintillation counting method; type: functional
In short: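 C2C12 mouse myoblasts were grown in high-glucose DMEM with 10% FBS. At 80% confluence they were differentiated into myotubes with 2% horse serum. Myotubes were exposed to compound (10 µM) for 16 h in medium with 0.1% horse serum, then washed with KRB pH 7.4 and given 1 µCi/mL [3H]-2-deoxyglucose for 10 min at 37 °C. After ice-cold washes and 0.1% SDS lysis, scintillation counts were normalised to BCA protein. Results are fold change vs DMSO, mean ± SEM, one-way ANOVA.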

[2] = Inhibition of NADH:ubiquinone oxidoreductase in rat liver mitochondria incubated for 3 mins
[3] = Apparent permeability in MDCK-MDR1 cells at 10 uM after 30 mins by LC-MS/MS analysis; type: ADME, cell-based, Canis lupus familiaris; details: dog
In short: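 Test article was taken from a 10 mM DMSO stock and diluted in DMEM to a final 10 µM donor solution, with 10 µM propranolol as internal standard. It was applied to hMDR1-MDCK monolayers on filters. Transfer to the receiver compartment was measured over 30 min in both directions, apical-to-basolateral and basolateral-to-apical. Quantification was by LC-MS/MS, n = 3.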

Row | SMILES | fold change (FC) [1] | IC50 [2] | Papp at 0.5 h, 10 µM [3]
1 | CCCCCCCC(=O)N1CCN(c2ccc(C(F)(F)F)cc2)CC1 | 1.38 |  | 
2 | CCCCC(=O)N1CCN(c2ccc(C(F)(F)F)cc2)CC1 | 1.28 |  | 
3 | CN1CCN(C(=O)CCCc2cccs2)CC1 | 0.84 | 161 µM | 
4 | O=C(O)CCCCCCCC(=O)N1CCN(c2ccc(C(F)(F)F)cc2)CC1 | 1.38 |  | 
5 | FC(F)(F)c1cnc(N2CCNCC2)c(Cl)c1 | 1.16 |  | 
6 | O=C(CCc1ccco1)N1CCN(c2ccc(C(F)(F)F)cc2)CC1 | 1.11 |  | 
7 | O=C(CCCc1cn[nH]c1)N1CCN(c2ccc(C(F)(F)F)cc2)CC1 | 1.35 |  | 
8 | O=C(CCCc1cccs1)N1CCN(c2ccc(C(F)(F)F)cc2Br)CC1 | 1.02 |  | 
9 | O=C(CCCCCc1cccs1)N1CCN(c2ccc(C(F)(F)F)cc2)CC1 | 1.33 |  | 
10 | O=C(CCC(=O)N1CCC(c2ccc(C(F)(F)F)cc2)CC1)c1cccs1 | 1.31 |  | 
11 | COC(=O)CCCCCCCC(=O)N1CCN(c2ccc(C(F)(F)F)cc2)CC1 | 1.08 |  | 
12 | O=C(CCCc1cccs1)N1CCN(c2ncc(C(F)(F)F)cc2Cl)CC1 | 1.13 |  | 
13 | O=C(CCCc1cccs1)N1CCN(c2ccccc2C(F)(F)F)CC1 | 0.85 |  | 
14 | Nc1ccc(N2CCN(C(=O)CCCc3cccs3)CC2)cc1 | 1.32 |  | 
15 | O=C(CCCc1cccs1)N1CCN(c2ccc(C(F)(F)F)c(Cl)n2)CC1 | 1.22 |  | 
16 | O=C(CCSc1cccs1)N1CCN(c2ccc(C(F)(F)F)cc2)CC1 | 2.14 | 14 µM | 
17 | O=C(CCCc1cccs1)N1CCN(c2cc(C(F)(F)F)cc(C(F)(F)F)c2)CC1 | 1.42 |  | 
18 | O=C(CCCc1cccs1)N1CCN(c2ccc(F)cc2)CC1 | 1.16 |  | 
19 | COCCNC(=O)CCCCCCCC(=O)N1CCN(c2ccc(C(F)(F)F)cc2)CC1 | 2.35 |  | 
20 | Cc1ccc(N2CCN(C(=O)CCCc3cccs3)CC2)cc1 | 1 |  | 
21 | O=C(CCc1cccs1)N1CCN(c2ccc(C(F)(F)F)cc2)CC1 | 1.09 |  | 
22 | CC(=O)N1CCN(c2ccc(C(F)(F)F)cc2)CC1 | 1.43 |  | 

Row | SMILES | fold change (FC) [1] | IC50 [2] | Papp at 0.5 h, 10 µM [3]
23 | O=C(Cc1cccs1)N1CCN(c2ccc(C(F)(F)F)cc2)CC1 | 1.33 |  | 
24 | COC(=O)CCCc1cccs1 | 1.09 |  | 
25 | CN1CCN(c2ncc(C(F)(F)F)cc2Cl)CC1 | 0.92 | 67 µM | 
26 | O=C(CCCCc1ccccc1)N1CCN(c2ccc(C(F)(F)F)cc2)CC1 | 1.95 | 6 µM | 
27 | O=C(CCCc1cccs1)N1CCN(c2ccc(C(F)(F)F)cc2Cl)CC1 | 1.58 | 46 µM | 
28 | FC(F)(F)c1ccc(N2CCN(CCCCc3cccs3)CC2)cc1 | 1.36 |  | 
29 | O=C(CCCc1cccs1)NNc1ccc(C(F)(F)F)cc1 | 1.24 |  | 
30 | O=C(CCCc1cccs1)N1CCN(c2ccccc2)CC1 | 0.96 | 133 µM | 
31 | O=C(CCCCc1cccs1)N1CCN(c2ccc(C(F)(F)F)cc2)CC1 | 1.78 | 60 µM | 
32 | O=C(CCSc1cccs1)N1CCN(c2ncc(C(F)(F)F)cc2Cl)CC1 | 1.31 |  | 
33 | O=C(CCCc1cccs1)N1CCN(c2ccc(C(F)(F)F)cn2)CC1 | 1 |  | 
34 | O=C(CCCc1cccs1)N1CCC(c2ccccc2)CC1 | 1.25 |  | 
35 | O=C(CCC(=O)N1CCN(c2ccc(C(F)(F)F)cn2)CC1)c1cccs1 | 1.22 |  | 
36 | O=C(CCCc1cccs1)Nc1ccc(C(F)(F)F)cc1 | 1.11 | 92 µM | 
37 | CC(C)NCC(O)COc1cccc2ccccc12 (centres undefined) [PROPRANOLOL] |  |  | 21.8 ×10⁻⁶ cm/s
38 | O=C(CCCc1cccs1)N1CCC(c2ccc(C(F)(F)F)cc2)CC1 | 2.14 | 15 µM | 
39 | O=C(CCCc1cccs1)N1CCN(C2CCCCC2)CC1 | 1.29 |  | 
40 | O=C(CCCc1cccs1)N1CCN(c2ccc([N+](=O)[O-])cc2)CC1 | 1.06 | 17 µM | 
41 | O=C(CCC(=O)N1CCN(c2ncc(C(F)(F)F)cc2Cl)CC1)c1cccs1 | 1.26 |  | 
42 | O=C(O)CCCc1cccs1 | 1.16 |  | 
43 | O=C(c1cccs1)N1CCN(c2ccc(C(F)(F)F)cc2)CC1 | 0.93 |  | 
44 | O=C(CCC(=O)N1CCN(c2ccc(C(F)(F)F)cc2)CC1)c1cccs1 | 1.19 |  | 

From ChEMBL document CHEMBL4765370, “Design, synthesis, and biological evaluation of aryl piperazines with potential as antidiabetic agents via the stimulation of glucose uptake and inhibition of NADH:ubiquinone oxidoreductase” (Eur J Med Chem, 2020)
